We go through 14 compounds from PubChem BioAssay.

A word on the inhibition: it is the drop in the measured response relative to a control, in per cent.

Experiment [1] is described as follows: inhibitors of TNFa-induced NFkB p65 translocation, primary screen, imaging, HUVEC, MLSMR starter and 10KST1 sets (AID 438;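 active = inhibition above 20% together with a positive visual image hit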;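 also: compound added about 3h40 before a 20 min TNFalpha stimulation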;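 as to inhibition: signal is the nuclear over cytoplasmic p65 intensity ratio per well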). The settings on record: HUVEC TNFa-induced p65 nuclear translocation; cell count: measured here: nuclei count (cytotoxicity indicator), at 2.08 µM; inhibition: at 2 µM, stronger effect = higher value, 0% TNFa-plus-vehicle, 100% no-TNFa wells.
A short description of experiment [2]: inhibitors of mutant huntingtin aggregation, primary screen, imaging, exon1htt(103Q)mCFP cells, high-content imaging (AID 483;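 active = visual image review flags a hit and inhibition of aggregation exceeds 20%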;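 also: compound exposure lasted 3 days before fixation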;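 as to nuclei count: percent of the per-plate median nuclei count of sample wells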). The settings on record: exon1htt(103Q)mCFP cell line, aggregate imaging, at 2 µM; inhibition of aggregation: stronger effect = higher value; nuclei count: measured here: cell count, toxicity.
A short description of experiment [3]: inhibitors of E-selectin induction by TNFa, primary screen, imaging, HUVEC, immunofluorescence, MLSMR starter and 10KST1 sets (AID 487;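 active = visually confirmed hit in the image check and inhibition above 20%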;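 as to inhibition: signal is fraction of cell area covered by stained E-selectin grains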;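 as to nuclei count: 100% = median nuclei count of all wells on the same plate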). The settings on record: HUVEC TNFalpha-induced E-selectin immunofluorescence imaging, at 2 µM; inhibition: stronger effect = higher value; nuclei count: measured here: cell number, toxicity.
Experiment [4] deals with Voltage-gated potassium channel subunit beta-2 (Rattus norvegicus) (UniProt P62483). The experiment in a line: KvBeta enzyme negative modulators, primary screen, biochemical, NADPH fluorescence (AID 622).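 Also: slope of raw intensity against log time taken from 70 to 1610 s.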 The settings on record: recombinant KvBeta, 4-cyanobenzaldehyde reduction, at 10 µM, stronger effect = higher value.
Chain of Voltage-gated potassium channel subunit beta-2 (Rattus norvegicus) (P62483 whole entry, looked up): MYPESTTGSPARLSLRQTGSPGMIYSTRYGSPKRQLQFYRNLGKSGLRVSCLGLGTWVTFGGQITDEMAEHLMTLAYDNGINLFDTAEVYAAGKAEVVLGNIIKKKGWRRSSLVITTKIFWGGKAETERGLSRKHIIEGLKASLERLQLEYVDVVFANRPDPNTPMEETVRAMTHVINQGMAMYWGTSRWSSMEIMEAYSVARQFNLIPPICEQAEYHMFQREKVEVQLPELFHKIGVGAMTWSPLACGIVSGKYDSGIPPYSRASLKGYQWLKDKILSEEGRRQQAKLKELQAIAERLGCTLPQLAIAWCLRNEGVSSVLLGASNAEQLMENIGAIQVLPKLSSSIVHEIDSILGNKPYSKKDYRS
Experiment [5] shares this target. Put plainly: KvBeta positive modulators, primary screen, biochemical, NADPH fluorescence (AID 623;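 active = NADPH fluorescence slope more negative than the mean of all samples by about 3 SD, 99.7% confidence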;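 also: fluorescence intensity change per second fitted from 20 to 320 s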). The settings on record: Recombinant KvBeta, NADPH fluorescence decrease slope, 10 min; at 10 µM; stronger effect = lower value.
The target of experiment [6] is Muscarinic acetylcholine receptor M4 (Homo sapiens) (UniProt P08173). The experiment in a line: compounds altering M4/GIRK thallium flux, either direction, primary screen, M4 allosteric agonist project, cell-based, HEK293 M4/GIRK, BTC-AM (AID 625;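 active = fluorescence slope after compound addition differing from the mean of all tested samples at 99.7% confidence, mostly higher but some lower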;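 also: thallium influx through GIRK channels coupled to M4 in HEK293 cells with BTC-AM dye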). The settings on record: at 10 µM, actives lie on both sides. A digest of the protocol:
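Material: M4/GIRK1/GIRK2 stable HEK293 cell line. Medium: pH 7.3 thallium assay buffer. Dosing: single compound concentration, 10 µM final. Schedule: 1 h dye loading, 2 min kinetic read. Measured by: kinetic fluorescence with BTC-AM dye. Read-out: post-addition slope, 15–24 s, of baseline-normalized fluorescence. Benchmarks: carbachol and DMSO controls.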

A short description of experiment [7]: inhibitors of Sendai virus-induced IRF3 signaling, primary screen, TLR/RLR signaling modifier project, cell-based, Sendai virus stimulus, luciferase, 10K MLSCN set (AID 602276;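 active = inhibition at or above 50% at 10 µM; inactive = inhibition below 50%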;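 also: firefly luciferase from ISG56 promoter only with Renilla not read in this screen; 0% = Sendai virus plus DMSO and 100% = medium plus DMSO without virus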). The settings on record: HEK293 RL24 IRF3 luciferase reporter, at 10 µM, stronger effect = higher value.
A short description of experiment [8]: inhibitors of poly I:C-induced TLR3 signaling, primary screen, cell-based, poly I:C stimulus, luciferase, 10K MLSCN set (AID 602277;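 active = inhibition of the reporter signal at or above 50%; inactive = inhibition below 50%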). The settings on record: HEK293-TLR3 RL24 IRF3 luciferase reporter, at 10 µM, stronger effect = higher value. Background: In a reporter assay the amount or activity of a reporter protein is the signal.

Active and inactive are the calls of the source.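 The calls were made as follows, unless noted: active = fluorescence slope higher than the sample average by over 3 SD (cut at about -0.22 in these data, passing the limit was not always enough); inactive = the rest.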

Chain of Muscarinic acetylcholine receptor M4 (Homo sapiens) (P08173 whole entry, looked up): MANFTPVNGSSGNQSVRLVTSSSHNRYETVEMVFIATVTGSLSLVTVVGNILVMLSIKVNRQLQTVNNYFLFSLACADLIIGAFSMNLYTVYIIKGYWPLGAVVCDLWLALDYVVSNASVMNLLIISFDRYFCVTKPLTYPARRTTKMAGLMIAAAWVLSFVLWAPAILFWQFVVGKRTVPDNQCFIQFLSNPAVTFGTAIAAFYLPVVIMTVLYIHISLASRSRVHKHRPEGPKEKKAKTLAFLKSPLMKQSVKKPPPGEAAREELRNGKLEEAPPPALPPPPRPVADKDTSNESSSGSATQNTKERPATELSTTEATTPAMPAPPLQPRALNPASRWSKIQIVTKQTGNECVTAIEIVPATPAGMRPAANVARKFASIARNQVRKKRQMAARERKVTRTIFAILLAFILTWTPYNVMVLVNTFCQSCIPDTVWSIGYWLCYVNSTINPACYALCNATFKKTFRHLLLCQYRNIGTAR

Regarding `CCNc1nc(N2CCCCC2)nc(-n2nnc(C(=O)OCC)c2C)n1`, the cell count in experiment [1] was 550. Moreover, the inhibition is -5.3% (inactive) in experiment [1], 27.7% (inactive) in experiment [3], -2.26% (inactive) in experiment [7] and 4.91% (inactive) in experiment [8]. Moreover, the inhibition of aggregation in experiment [2] was 1.6% (inactive). In addition, the nuclei count is 92.5% in experiment [2] and 66.8% in experiment [3]. Besides, the fluorescence slope in experiment [4] was -0.613 (inactive); in experiment [6], 0.00368 (inactive). The NADPH fluorescence slope in experiment [5] is -6.3e-05 (inactive).

As to `Cc1ccccc1NC(=O)N1C2CCCC1CC(NC(=O)C1CC1)C2` (centres undefined), the cell count in experiment [1] is 747. For the same compound, the inhibition was -16.7% (inactive) in experiment [1], 64.2% (inactive) in experiment [3], 16.2% (inactive) in experiment [7] and 16.2% (inactive) in experiment [8]. The inhibition of aggregation in experiment [2] is -5.1% (inactive). In addition, the results for the nuclei count in experiment [2] and in experiment [3] were 107% and 94.5%, respectively. Moreover, the figures for the fluorescence slope in experiment [4] and in experiment [6] were -0.361 (inactive) and 0.00599 (inactive), respectively. Further, the NADPH fluorescence slope in experiment [5] is 8.6e-05 (inactive).

For `CC(=O)OC(C(=O)NCc1ccco1)c1cccnc1` (centres undefined), the cell count in experiment [1] was determined as 609. The inhibition in experiment [1] is -36.2% (inactive); in experiment [3], -9.7% (inactive); in experiment [7], 13% (inactive); in experiment [8], 15.9% (inactive). In addition, in experiment [2], the inhibition of aggregation was -14.7% (inactive). Moreover, the nuclei count came out at 105% in experiment [2] and 135% in experiment [3]. In addition, the fluorescence slope in experiment [4] was -0.553 (inactive); in experiment [6], 0.00644 (inactive). Also, the NADPH fluorescence slope in experiment [5] is -7.1e-05 (inactive).

Turning to `Cc1ccc(C(=O)CSc2nnc(CNc3ccc(C)cc3C)o2)cc1`, the cell count in experiment [1] is 553. The inhibition in experiment [1] is -7.3% (inactive); in experiment [3], -124% (inactive); in experiment [7], 6.54% (inactive); in experiment [8], -0.256% (inactive). In addition, the inhibition of aggregation in experiment [2] is 19.7% (inactive). Besides, the nuclei count in experiment [2] is 97.5%; in experiment [3] it was 193%. For the same compound, the fluorescence slope is -0.477 (inactive) in experiment [4] and 0.00488 (inactive) in experiment [6]. In addition, in experiment [5], the NADPH fluorescence slope was -8.9e-06 (inactive).

For the compound `CCOC(=O)N1CCN(C(=O)Nc2ccc3oc(C)nc3c2)CC1`, in experiment [1], the cell count was found to be 254. For the same compound, the inhibition in experiment [1] was 4.2% (inactive); in experiment [3] it was -238% (inactive); in experiment [7], 5.52% (inactive); in experiment [8] it was -2.82% (inactive). For the same compound, in experiment [2], the inhibition of aggregation was 20.5% (inactive). Further, the nuclei count in experiment [2] was determined as 84.8%; in experiment [3], 116%. The fluorescence slope in experiment [4] is -0.463 (inactive); in experiment [6], 0.00473 (inactive). The NADPH fluorescence slope in experiment [5] is 1.5e-05 (inactive).

As for `Cc1cccc(N2CCN(S(=O)(=O)c3ccc4c(c3)CCC(=O)N4)CC2C)c1` (centres undefined), in experiment [1], the cell count was found to be 322. Also, the inhibition in experiment [1] was 4.7% (inactive); in experiment [3] it was -29.6% (inactive); in experiment [7] it was 10.8% (inactive); in experiment [8], 19.1% (inactive). For the same compound, the inhibition of aggregation in experiment [2] was 8.5% (inactive). Also, the nuclei count in experiment [2] stood at 123%; in experiment [3], 126%. Also, the fluorescence slope in experiment [4] was -0.453 (inactive); in experiment [6] it was 0.00513 (inactive). The NADPH fluorescence slope in experiment [5] was -0.00034 (inactive).

`O=C(CCCCCn1c(=O)[nH]c2ccsc2c1=O)N1CCCCC1`: in experiment [1], the cell count came to 306. Also, the inhibition was -1.8% (inactive) in experiment [1], -75% (inactive) in experiment [3], 18.4% (inactive) in experiment [7] and 6.28% (inactive) in experiment [8]. Moreover, the inhibition of aggregation in experiment [2] is 25.2% (inactive). Further, the figures for the nuclei count in experiment [2] and in experiment [3] were 91.7% and 85.7%, respectively. Further, the fluorescence slope was -0.457 (inactive) in experiment [4] and 0.0042 (inactive) in experiment [6]. In addition, in experiment [5], the NADPH fluorescence slope is -2.3e-05 (inactive).

Take `O=C(CCNC(=O)Cn1ccc2ccccc2c1=O)NCCN1CCN(c2ccccc2F)CC1`: the cell count in experiment [1] was 335. The inhibition in experiment [1] was -5.7% (inactive); in experiment [3], 1.6% (inactive); in experiment [7], 12.1% (inactive); in experiment [8], 14.1% (inactive). The inhibition of aggregation in experiment [2] is -19.4% (inactive). For the same compound, the nuclei count in experiment [2] and in experiment [3] was 104% throughout. The fluorescence slope in experiment [4] was -0.528 (inactive); in experiment [6] it was 0.00558 (inactive). Moreover, the NADPH fluorescence slope in experiment [5] is 3.6e-05 (inactive).

In the case of `Cc1noc(C)c1C(=O)Nc1sc(C)c(C)c1C#N`, in experiment [1], the cell count is 264. The inhibition in experiment [1] was 3.7% (inactive); in experiment [3], -40.3% (inactive); in experiment [7], -9.52% (inactive); in experiment [8] it was -43.8% (inactive). The inhibition of aggregation in experiment [2] was 7.6% (inactive). Also, the nuclei count was 87.5% in experiment [2] and 103% in experiment [3]. For the same compound, the fluorescence slope in experiment [4] is -0.436 (inactive); in experiment [6], 0.00444 (inactive). Besides, the NADPH fluorescence slope in experiment [5] is -2.4e-06 (inactive).

As to `COc1cc(CC(=O)Nc2ncc(C)s2)cc(OC)c1OC`, the cell count in experiment [1] worked out at 524. Further, the inhibition in experiment [1] was -6.7% (inactive); in experiment [3], -68.3% (inactive); in experiment [7], 19.3% (inactive); in experiment [8], 18.5% (inactive). Also, the inhibition of aggregation in experiment [2] is 20.3% (inactive). Moreover, the nuclei count in experiment [2] was 78.3%; in experiment [3], 113%. For the same compound, the fluorescence slope in experiment [4] is -0.501 (inactive); in experiment [6], 0.00592 (inactive). In addition, the NADPH fluorescence slope in experiment [5] is 7.8e-05 (inactive).

On to `CC1CCc2nc(NC(=O)CN3CCN(Cc4ccc5c(c4)OCO5)CC3)sc2C1` (centres undefined), for which the cell count in experiment [1] was determined as 641. Further, the inhibition in experiment [1] was -9.3% (inactive); in experiment [3], -24.4% (inactive); in experiment [7], 11.9% (inactive); in experiment [8], 10.6% (inactive). For the same compound, in experiment [2], the inhibition of aggregation was 2% (inactive). Further, the results for the nuclei count in experiment [2] and in experiment [3] were 100% and 97.3%, respectively. The fluorescence slope in experiment [4] was -0.544 (inactive); in experiment [6], 0.00492 (inactive). The NADPH fluorescence slope in experiment [5] is -6.2e-05 (inactive).

Regarding `Cc1cc(O)c(NC(=O)c2ccc(Br)o2)cc1C`, in experiment [1], the cell count was found to be 394. Moreover, the inhibition in experiment [1] was 5.5% (inactive); in experiment [3] it was -6.8% (inactive); in experiment [7], 8.6% (inactive); in experiment [8] it was -53.5% (inactive). Besides, the inhibition of aggregation in experiment [2] was -12.4% (inactive). The values for the nuclei count in experiment [2] and in experiment [3] were 103% and 116%, respectively. The fluorescence slope is -0.299 (inactive) in experiment [4] and 0.00583 (inactive) in experiment [6]. For the same compound, the NADPH fluorescence slope in experiment [5] is -6.1e-05 (inactive).

On to `CCCCc1ccc(NC(=O)c2c(C)noc2C)cc1`, for which, in experiment [1], the cell count is 451. For the same compound, the inhibition is -2.5% (inactive) in experiment [1], 47.3% (inactive) in experiment [3], -8.01% (inactive) in experiment [7] and -38.5% (inactive) in experiment [8]. In experiment [2], the inhibition of aggregation was 0.1% (inactive). Besides, the nuclei count in experiment [2] came to 109%; in experiment [3], 95.2%. For the same compound, the fluorescence slope in experiment [4] was -0.563 (inactive); in experiment [6] it was 0.00365 (inactive). Besides, the NADPH fluorescence slope in experiment [5] is -0.000106 (inactive).

Take `COc1ccc(CCNC(=O)C2CCN(Cc3nc(-c4cccc(Cl)c4)oc3C)CC2)cc1OC`: the cell count in experiment [1] is 400. For the same compound, the inhibition in experiment [1] was 6% (inactive); in experiment [3], -12.2% (inactive); in experiment [7], 6.77% (inactive); in experiment [8], -17.9% (inactive). For the same compound, in experiment [2], the inhibition of aggregation was 17.8% (inactive). The figures for the nuclei count in experiment [2] and in experiment [3] were 94.3% and 86.6%, respectively. The fluorescence slope is -0.584 (inactive) in experiment [4] and 0.00471 (inactive) in experiment [6]. The NADPH fluorescence slope in experiment [5] is -1.7e-05 (inactive).
